Measurements from ChEMBL document CHEMBL3774373, “Activity and Predicted Nephrotoxicity of Synthetic Antibiotics Based on Polymyxin B” (J Med Chem, 2016).
Converted amounts (≈) assume the structure as drawn. Bridge positions count the residues as written; N and C are the ends. Square brackets hold non-standard residues; d marks the D form. Peptide text beside a SMILES is read from it. * marks the point of attachment. ξ: configuration not given here. dBip = N[C@H](Cc1ccc(-c2ccccc2)cc1)C(=O)O; Phe(4-NH2) = Nc1ccc(C[C@H](N)C(=O)O)cc1; dGly(nOct) = CCCCCCCC[C@@H](N)C(=O)O; ξGly(octyl) = CCCCCCCCC(N)C(=O)O; Octanoyl = CCCCCCCC(=O)*; Dab = NCC[C@H](N)C(=O)O

How the values were obtained:
[1] = tested on: Klebsiella pneumoniae; test: Antibacterial activity against Klebsiella pneumoniae ATCC BAA-2146 expressing NDM-1 after 18 hrs by 2 fold serial dilution method; format: functional; settings: ATCC BAA-2146, 18 h
Summary of the method: (§1)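 Overnight cultures at 37 °C in nutrient or Mueller Hinton broth with shaking were diluted 50-fold in MHB and grown 1.5–3 h to mid-log phase. The inoculum was 5×10^5 CFU/mL in MHB. Compounds were 2-fold serially diluted, final 32 to 0.015 μg/mL. After 18 h at 37 °C, the MIC was read visually as the lowest concentration with no visible growth.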

[2] = tested on: Escherichia coli; test: Antibacterial activity against Escherichia coli ATCC 25922 after 18 hrs by 2 fold serial dilution method; format: functional; settings: ATCC 25922, 18 h
Summary of the method: (§2)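 Overnight cultures in nutrient or Mueller Hinton broth at 37 °C with shaking, diluted 50-fold into fresh MHB and grown 1.5–3 h to mid-log. Inoculum 5×10^5 CFU/mL in 2-fold serial dilutions, final range 32 to 0.015 μg/mL. MIC read visually after 18 h at 37 °C as the lowest concentration with no visible growth.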

[3] = tested on: Klebsiella pneumoniae; test: Antibacterial activity against multidrug resistant Klebsiella pneumoniae ATCC 700603 after 18 hrs by 2 fold serial dilution method; format: functional; settings: Klebsiella pneumoniae, 700603, 18 h; summary of the method: as §1
[4] = tested on: Pseudomonas aeruginosa; test: Antibacterial activity against Pseudomonas aeruginosa ATCC 27853 after 18 hrs by 2 fold serial dilution method; format: functional; settings: ATCC 27853, 18 h; summary of the method: as §2
[5] = tested on: Pseudomonas aeruginosa; test: Antibacterial activity against clinical isolate polymyxin resistant Pseudomonas aeruginosa PA9704 after 18 hrs by 2 fold serial dilution method; format: functional; settings: PA9704, 18 h
Summary of the method: (§3)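 Polymyxin-resistant clinical isolates were grown overnight at 37 °C in NB or MHB with shaking, diluted 50-fold in MHB and grown 1.5–3 h to mid-log phase. The inoculum was 5×10^5 CFU/mL. Compounds were 2-fold broth serial dilutions, final 32 to 0.015 μg/mL; the polymyxin controls ran 128–0.06 μg/mL. The MIC was the lowest concentration with no visible growth after 18 h at 37 °C.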

[6] = tested on: Pseudomonas aeruginosa; test: Antibacterial activity against clinical isolate polymyxin resistant Pseudomonas aeruginosa FADDI-PA070 after 18 hrs by 2 fold serial dilution method; format: functional; settings: FADDI-PA070, 18 h; summary of the method: as §3
[7] = tested on: Klebsiella pneumoniae; test: Antibacterial activity against clinical isolate carbapenem and polymyxin resistant Klebsiella pneumoniae Koprana 100650661:1 after 18 hrs by 2 fold serial dilution method; format: functional; settings: Koprana 100650661:1, 18 h; summary of the method: as §3
[8] = tested on: Klebsiella pneumoniae; test: Antibacterial activity against clinical isolate carbapenem and polymyxin resistant Klebsiella pneumoniae 138-16357-20362 after 18 hrs by 2 fold serial dilution method; format: functional; settings: 138-16357-20362, 18 h; summary of the method: as §3
[9] = tested on: Acinetobacter baumannii; test: Antibacterial activity against clinical isolate carbapenem and polymyxin resistant Acinetobacter baumannii Ptyela 100734512:2 after 18 hrs by 2 fold serial dilution method; format: functional; settings: Ptyela 100734512:2, 18 h; summary of the method: as §3
[10] = tested on: Klebsiella pneumoniae; test: Antibacterial activity against Klebsiella pneumoniae ATCC 13883 after 18 hrs by 2 fold serial dilution method; format: functional; settings: ATCC 13883, 18 h; summary of the method: as §2
[11] = Cytotoxicity against human HepG2 cells after 24 hrs by resazurin assay; format: cell-based; settings: HepG2 cells
[12] = tested on: Staphylococcus aureus; test: microbe, parasite or virus in culture; settings: ATCC 25923, 18 h
[13] = tested on: Acinetobacter baumannii; test: Antibacterial activity against Acinetobacter baumannii ATCC 19606 after 18 hrs by 2 fold serial dilution method; format: functional; settings: ATCC 19606, 18 h; summary of the method: as §2

## CCCCCCCC(=O)N[C@@H](CCN)C(=O)N[C@H](C(=O)N[C@@H](CCN)C(=O)N[C@H]1CCNC(=O)[C@H]([C@@H](C)O)NC(=O)[C@H](CCN)NC(=O)[C@H](CCN)NC(=O)[C@H](CC(C)C)NC(=O)[C@@H](Cc2ccc(-c3ccccc3)cc2)NC(=O)[C@H](CCN)NC1=O)[C@@H](C)O (Octanoyl-[Dab]T[Dab][Dab][Dab][dBip]L[Dab][Dab]T; lactam 4-C)
[1]
  MIC: 1 µg/mL (≈ 0.79 µM)
[2]
  MIC: 1 µg/mL (≈ 0.79 µM)
[3]
  MIC: 2 µg/mL (≈ 1.58 µM)
[4]
  MIC: 1 µg/mL (≈ 0.79 µM)
[5]
  MIC: 16 µg/mL (≈ 12.6 µM)
[6]
  MIC: 16 µg/mL (≈ 12.6 µM)
[7]
  MIC: 32 µg/mL (≈ 25.3 µM)
[8]
  MIC: 32 µg/mL (≈ 25.3 µM)
[9]
  MIC: 8 µg/mL (≈ 6.32 µM)
[10]
  MIC: 4 µg/mL (≈ 3.16 µM)
[11]
  CC50 at 24 h: 119 µM
[12]
  MIC: 8 µg/mL (≈ 6.32 µM)
[13]
  MIC: 0.5 µg/mL (≈ 0.395 µM)

## CCCCCCCC(=O)N[C@@H](CCN)C(=O)N[C@H](C(=O)N[C@@H](CCN)C(=O)N[C@H]1CCNC(=O)[C@H]([C@@H](C)O)NC(=O)[C@H](CCN)NC(=O)[C@H](CCN)NC(=O)[C@H](CC(C)C)NC(=O)[C@@H](Cc2ccccc2)NC(=O)[C@H](CCNC(=O)[C@@H](N)CCC(=O)O)NC1=O)[C@@H](C)O (Octanoyl-[Dab]T[Dab][Dab][Dab](Glu)[dF]L[Dab][Dab]T; lactam 4-C)
[1]
  MIC: 32 µg/mL (≈ 24.3 µM)
[2]
  MIC: > 32 µg/mL
[3]
  MIC: > 32 µg/mL
[4]
  MIC: > 32 µg/mL
[5]
  MIC: > 32 µg/mL
[6]
  MIC: > 32 µg/mL
[7]
  MIC: > 32 µg/mL
[8]
  MIC: > 32 µg/mL
[9]
  MIC: > 32 µg/mL
[10]
  MIC: > 32 µg/mL
[11]
  CC50 at 24 h: > 300 µM
[12]
  MIC: > 32 µg/mL
[13]
  MIC: > 32 µg/mL

## CCCCCCCCC1NC(=O)[C@@H](Cc2ccccc2)NC(=O)[C@H](CCN)NC(=O)[C@@H](NC(=O)[C@H](CCN)NC(=O)[C@@H](NC(=O)[C@H](CCN)NC(=O)CCCCCCC)[C@@H](C)O)CCNC(=O)[C@H]([C@@H](C)O)NC(=O)[C@H](CCN)NC(=O)[C@H](CCN)NC1=O (some centres not stated) (Octanoyl-[Dab]T[Dab][Dab][Dab][dF][ξGly(octyl)][Dab][Dab]T; lactam 4-C)
[1]
  MIC: 1 µg/mL (≈ 0.803 µM)
[2]
  MIC: 1 µg/mL (≈ 0.803 µM)
[3]
  MIC: 2 µg/mL (≈ 1.61 µM)
[4]
  MIC: 2 µg/mL (≈ 1.61 µM)
[5]
  MIC: 8 µg/mL (≈ 6.42 µM)
[6]
  MIC: 16 µg/mL (≈ 12.8 µM)
[7]
  MIC: 32 µg/mL (≈ 25.7 µM)
[8]
  MIC: 32 µg/mL (≈ 25.7 µM)
[9]
  MIC: 8 µg/mL (≈ 6.42 µM)
[10]
  MIC: 2 µg/mL (≈ 1.61 µM)
[11]
  CC50 at 24 h: 116 µM
[12]
  MIC: 8 µg/mL (≈ 6.42 µM)
[13]
  MIC: 1 µg/mL (≈ 0.803 µM)

## CCCCCCCC(=O)N[C@@H](CCN)C(=O)N[C@H](C(=O)N[C@@H](CCN)C(=O)N[C@H]1CCNC(=O)[C@H]([C@@H](C)O)NC(=O)[C@H](CCN)NC(=O)[C@H](CCN)NC(=O)[C@H](CC(C)C)NC(=O)[C@@H](Cc2ccccc2)NC(=O)[C@H](Cc2ccc(N)cc2)NC1=O)[C@@H](C)O (Octanoyl-[Dab]T[Dab][Dab][Phe(4-NH2)][dF]L[Dab][Dab]T; lactam 4-C)
[2]
  MIC: > 32 µg/mL
[3]
  MIC: > 32 µg/mL
[4]
  MIC: > 32 µg/mL
[5]
  MIC: > 32 µg/mL
[6]
  MIC: > 32 µg/mL
[7]
  MIC: > 32 µg/mL
[8]
  MIC: > 32 µg/mL
[9]
  MIC: > 32 µg/mL
[10]
  MIC: > 32 µg/mL
[11]
  CC50 at 24 h: > 300 µM
[12]
  MIC: > 32 µg/mL
[13]
  MIC: > 32 µg/mL

## CCCCCCCC(=O)N[C@@H](CCN)C(=O)N[C@H](C(=O)N[C@H](CO)C(=O)N[C@H]1CCNC(=O)[C@H]([C@@H](C)O)NC(=O)[C@H](CCN)NC(=O)[C@H](CCN)NC(=O)[C@H](CC(C)C)NC(=O)[C@@H](Cc2ccccc2)NC(=O)[C@H](CCN)NC1=O)[C@@H](C)O (Octanoyl-[Dab]T[dS][Dab][Dab][dF]L[Dab][Dab]T; lactam 4-C)
[1]
  MIC: 16 µg/mL (≈ 13.6 µM)
[2]
  MIC: 4 µg/mL (≈ 3.4 µM)
[3]
  MIC: 2 µg/mL (≈ 1.7 µM)
[4]
  MIC: 2 µg/mL (≈ 1.7 µM)
[5]
  MIC: > 32 µg/mL
[6]
  MIC: > 32 µg/mL
[7]
  MIC: > 32 µg/mL
[8]
  MIC: > 32 µg/mL
[9]
  MIC: > 32 µg/mL
[10]
  MIC: 0.5 µg/mL (≈ 0.425 µM)
[11]
  CC50 at 24 h: > 300 µM
[12]
  MIC: > 32 µg/mL
[13]
  MIC: 1 µg/mL (≈ 0.85 µM)

## CCCCCCCC[C@H]1NC(=O)[C@H](CCN)NC(=O)[C@@H](NC(=O)[C@H](CCN)NC(=O)[C@@H](NC(=O)[C@H](CCN)NC(=O)CCCCCCC)[C@@H](C)O)CCNC(=O)[C@H]([C@@H](C)O)NC(=O)[C@H](CCN)NC(=O)[C@H](CCN)NC(=O)[C@H](CC(C)C)NC1=O (Octanoyl-[Dab]T[Dab][Dab][Dab][dGly(nOct)]L[Dab][Dab]T; lactam 4-C)
[4]
  MIC: 4 µg/mL (≈ 3.3 µM)
[10]
  MIC: 1 µg/mL (≈ 0.825 µM)
[13]
  MIC: 1 µg/mL (≈ 0.825 µM)
